Screens from PubChem BioAssay.
Compounds with a hit are over-represented: about 3.5% of the library has one in this group of screens.
RGS4 block: inhibitors of human RGS4; AID 463165; P49798; HEK293 M3R/RGS4 inducible, Fluo-4 calcium flux; hits give high values; triggered by carbachol at its EC20; 0.45% of 310,000 active; B-score at 10 µM;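 active = B-score, a plate-corrected calcium signal, over three deviations above library mean, with baseline fluorescence within five deviations of library mean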;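 also: RGS4 expression induced by doxycycline in cells with stable M3 receptor; B-score is computed from the integrated fluorescence ratio over baseline after carbachol; higher B-score means a larger calcium signal and so more RGS4 inhibition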
Target sequence (P49798 whole entry, looked up): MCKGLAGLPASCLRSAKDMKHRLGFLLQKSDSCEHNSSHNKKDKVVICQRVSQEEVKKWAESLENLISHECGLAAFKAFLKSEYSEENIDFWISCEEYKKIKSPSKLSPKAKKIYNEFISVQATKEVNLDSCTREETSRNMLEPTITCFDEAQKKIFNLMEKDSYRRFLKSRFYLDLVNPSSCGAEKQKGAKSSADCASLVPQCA
MrgX1 agonist: human MrgX1 receptor agonism, primary screen; MrgX1-HEK293 cells, Fluo-4 calcium fluorescence, agonist mode; hits give high values; 0.44% of 310,000 active; B-score at 10 µM;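 active = calcium response B-score plate-corrected fluorescence ratio at least 3 library SD, with starting fluorescence B-score inside 5 SD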
Target sequence (Q96LB2 whole entry, looked up): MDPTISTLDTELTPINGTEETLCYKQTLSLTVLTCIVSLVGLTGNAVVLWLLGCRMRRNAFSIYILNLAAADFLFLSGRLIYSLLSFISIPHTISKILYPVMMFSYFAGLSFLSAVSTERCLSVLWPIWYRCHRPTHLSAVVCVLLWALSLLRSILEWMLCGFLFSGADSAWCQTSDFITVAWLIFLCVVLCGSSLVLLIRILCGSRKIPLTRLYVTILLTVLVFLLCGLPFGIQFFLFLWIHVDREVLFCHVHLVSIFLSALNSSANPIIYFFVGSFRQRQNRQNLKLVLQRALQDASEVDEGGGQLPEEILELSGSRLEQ
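Test system: Stable human MrgX1 HEK293 cell line | Schedule: Overnight plating before 1 h dye loading | Read-out basis: Baseline-normalised fluorescence change ratio, B-scored | Detection: Kinetic calcium dye fluorescence, Fluo-4 NW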
MrgX1 antagonist: human MrgX1 receptor antagonism, primary screen. Q96LB2. MRGX1-HEK293 calcium flux, Fluo-4, BAM8-22 antagonism; hits give low values. B-score at 10 µM. 1.3% of 310,000 active;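 active = calcium-response B-score plate-corrected more than 3 library SD below zero, starting fluorescence within 5 deviations, no agonist response on first addition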;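 also: peak minus trough fluorescence over baseline after final BAM8-22 challenge near maximal dose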
RGS4 act: potentiators or activators of RGS4; HEK293 M3R/inducible RGS4, carbachol calcium flux Fluo4; hits give low values; B-score at 10 µM; 0.92% of 310,000 active; AID 463111;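 active = B-score of the integrated calcium signal more than 4 SD below the library mean, with starting fluorescence not abnormally high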;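 also: negative B-score means reduced calcium response which marks RGS4 activation or potentiation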
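System – HEK293 FlpIn-TREx cells, stable M3R, doxycycline-inducible RGS4 · Reagent – ECmax carbachol challenge · Times – compound preincubation 20 min at room temperature before agonist · Technique – Fluo4 fluorescence kinetic imaging of calcium · Measure – B score of integrated Fluo4 ratio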
MrgX1 PAM: human MrgX1 positive allosteric modulation, primary screen. Q96LB2. MrgX1-HEK293, Fluo-4 calcium flux, FDSS; hits give high values. B-score at 10 µM. 0.63% of 310,000 active. AID 588675;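 active = plate-corrected calcium response at least 3 library SD above typical, normal starting fluorescence, not activating the receptor alone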;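 also: compound read alongside a low EC10 to EC30 dose of BAM8-22 agonist; peak minus trough fluorescence over baseline measured at the second addition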
An asterisk follows results filed as active.

What do the screens show for `CC(C)(C)c1cc(/C=N/NC(=O)C[n+]2ccccc2)cc(C(C)(C)C)c1O`?
RGS4 block: inactive; MrgX1 agonist: inactive; MrgX1 antagonist: inactive; RGS4 act: -7*; MrgX1 PAM: inactive

What do the screens show for `O=C(CSc1ccc(-c2ccc(F)cc2)nn1)N1CCCc2ccccc21`?
RGS4 block: inactive; MrgX1 agonist: inactive; MrgX1 antagonist: inactive; RGS4 act: -7.4*; MrgX1 PAM: inactive

Results for NC(N)=NC(=O)c1nc(Cl)c(N2CCCCCC2)nc1N ?
MrgX1 agonist: 57*; MrgX1 antagonist: inactive; MrgX1 PAM: inactive

Results for C/C(=N\Nc1cc(C(F)(F)F)ccc1Cl)c1ccncc1 ?
RGS4 block: inactive; MrgX1 agonist: inactive; MrgX1 antagonist: inactive; RGS4 act: -7.6*; MrgX1 PAM: inactive

What do the screens show for `Fc1ccccc1-c1nc2c(s1)CCc1onc(-c3ccc(Br)cc3)c1-2`?
RGS4 block: inactive; MrgX1 agonist: inactive; MrgX1 antagonist: -5.4*; RGS4 act: inactive; MrgX1 PAM: inactive

How did CCCCCn1nc(C(=O)OCc2nnc(-c3ccccc3)o2)c2ccccc2c1=O do in these assays?
RGS4 block: inactive; MrgX1 agonist: inactive; MrgX1 antagonist: inactive; RGS4 act: inactive; MrgX1 PAM: inactive

Results for O=C(NNC(=S)NC(=O)c1ccccc1Cl)c1cccc([N+](=O)[O-])c1 ?
RGS4 block: inactive; MrgX1 agonist: 103*; MrgX1 antagonist: inactive; RGS4 act: inactive; MrgX1 PAM: inactive

What do the screens show for `CCOc1ccc(CN2CCCC(CO)(Cc3ccccc3F)C2)cc1` (stereo not drawn)?
RGS4 block: inactive; MrgX1 agonist: 64*; MrgX1 antagonist: inactive; RGS4 act: inactive; MrgX1 PAM: inactive

Results for CCCNC(=O)Cn1c(=O)/c(=C\c2ccc(-c3cccc([N+](=O)[O-])c3)o2)s/c1=C\C(=O)C(C)(C)C ?
RGS4 block: inactive; MrgX1 agonist: inactive; MrgX1 antagonist: -6.8*; RGS4 act: inactive; MrgX1 PAM: inactive

Results for CCCOc1ccc(OCCOCCN2CCc3ccccc3C2)cc1 ?
RGS4 block: inactive; MrgX1 agonist: inactive; MrgX1 antagonist: inactive; RGS4 act: inactive; MrgX1 PAM: inactive

Results for O=C(OCc1cccc([N+](=O)[O-])c1)c1ccc2ccccc2n1 ?
RGS4 block: inactive; MrgX1 agonist: inactive; MrgX1 antagonist: inactive; RGS4 act: inactive; MrgX1 PAM: 12*

Results for CC(C)[C@@H]1CC[C@@H](C)C[C@H]1OC(=O)C[n+]1cc(-c2ccc(Cl)cc2)n2c1CCCCC2 ?
RGS4 block: inactive; MrgX1 agonist: inactive; MrgX1 antagonist: -7.4*; RGS4 act: inactive; MrgX1 PAM: inactive

Results for O=C(Nc1ccccc1N1CCN(C(=O)c2ccccc2)CC1)c1ccc(Cl)cc1 ?
RGS4 block: inactive; MrgX1 agonist: inactive; MrgX1 antagonist: inactive; RGS4 act: inactive; MrgX1 PAM: inactive

Results for COc1ccccc1/C=C/C=N/n1c(-c2n[nH]c3c2CCC3)n[nH]c1=S ?
RGS4 block: inactive; MrgX1 agonist: inactive; MrgX1 antagonist: inactive; RGS4 act: inactive; MrgX1 PAM: inactive

Results for O=C(Nc1cc(Cl)cc(Cl)c1)N1CCCC1 ?
RGS4 block: inactive; MrgX1 agonist: inactive; MrgX1 antagonist: inactive; RGS4 act: inactive; MrgX1 PAM: inactive

What do the screens show for `COCCN=c1scc(C)n1/N=C/C1CC2C=CC1C2` (stereo not drawn)?
RGS4 block: inactive; MrgX1 agonist: inactive; MrgX1 antagonist: inactive; RGS4 act: inactive; MrgX1 PAM: inactive

How did Cc1ccc(Oc2ncccc2/C=N/OCc2ccc(Cl)c(Cl)c2)cc1 do in these assays?
RGS4 block: inactive; MrgX1 agonist: inactive; MrgX1 antagonist: inactive; RGS4 act: inactive; MrgX1 PAM: 8.6*

What do the screens show for `Cc1cc(C)cc(-n2c(C)cc(/C=N/NC(=O)CSc3ncccn3)c2C)c1`?
RGS4 block: inactive; MrgX1 agonist: inactive; MrgX1 antagonist: inactive; RGS4 act: -8.3*; MrgX1 PAM: inactive

What do the screens show for `CC(=O)N1CCSc2ccc(S(=O)(=O)NCCc3cccc(C)c3)cc21`?
RGS4 block: inactive; MrgX1 agonist: inactive; MrgX1 antagonist: inactive; RGS4 act: inactive; MrgX1 PAM: inactive

What do the screens show for `COc1ccccc1C(CNC(=O)C(CCSC)NS(=O)(=O)c1ccccc1F)N1CCCC1` (stereo not drawn)?
RGS4 block: inactive; MrgX1 agonist: inactive; MrgX1 antagonist: inactive; RGS4 act: inactive; MrgX1 PAM: inactive

How did Cc1ccccc1OCc1nnc(SCC(=O)Nc2ccc(N3CCOCC3)cc2)n1C do in these assays?
RGS4 block: inactive; MrgX1 agonist: inactive; MrgX1 antagonist: inactive; RGS4 act: inactive; MrgX1 PAM: inactive

Results for CC(C)(C)OC(=O)NCCCCCNC(=O)c1[nH]cnc1C(=O)N[C@@H](Cc1ccccc1)C(=O)OCc1ccccc1 ?
RGS4 block: inactive; MrgX1 agonist: inactive; MrgX1 antagonist: inactive; RGS4 act: -7.5*; MrgX1 PAM: inactive

What do the screens show for `COc1ccc(NC2=C(Cl)C(=O)N(c3ccccc3)C2=O)c(OC)c1`?
RGS4 block: inactive; MrgX1 agonist: inactive; MrgX1 antagonist: inactive; RGS4 act: inactive; MrgX1 PAM: inactive

What do the screens show for `CCC(C)(C)n1nnnc1CN1CCN(C(c2ccccc2)c2ccccc2)CC1`?
RGS4 block: inactive; MrgX1 agonist: inactive; MrgX1 antagonist: inactive; RGS4 act: -7.5*; MrgX1 PAM: inactive

Results for Cc1sc(NC(=O)CSC2=NCCS2)nc1-c1ccccc1 ?
RGS4 block: inactive; MrgX1 agonist: inactive; MrgX1 antagonist: inactive; RGS4 act: inactive; MrgX1 PAM: inactive

What do the screens show for `COc1ccc(/C=C/C(=O)NC(=S)NNC(=O)c2cnccn2)cc1`?
RGS4 block: inactive; MrgX1 agonist: inactive; MrgX1 antagonist: -6.5*; RGS4 act: inactive; MrgX1 PAM: inactive

What do the screens show for `COc1ccc(NC(=O)c2cc3cccc(OC)c3oc2=Nc2ccc(C(=O)O)cc2)cc1OC`?
RGS4 block: inactive; RGS4 act: inactive

How did CCOc1ccc(/C=C2\SC(=S)N(C(C(=O)O)c3ccccc3)C2=O)cc1OC (stereo not drawn) do in these assays?
RGS4 block: inactive; MrgX1 agonist: inactive; MrgX1 antagonist: inactive; RGS4 act: inactive; MrgX1 PAM: inactive

How did Nn1c(SCc2cccc3ccccc23)nnc1-c1ccco1 do in these assays?
RGS4 block: inactive; MrgX1 agonist: inactive; MrgX1 antagonist: inactive; RGS4 act: inactive; MrgX1 PAM: inactive
